Published values collected from several papers.
Compare with care: the assays were run in different laboratories.
Target: Ephrin type-A receptor 6 (EPHA6, Homo sapiens, UniProt Q9UF33)
Residues used in one study (Q9UF33 1-1036): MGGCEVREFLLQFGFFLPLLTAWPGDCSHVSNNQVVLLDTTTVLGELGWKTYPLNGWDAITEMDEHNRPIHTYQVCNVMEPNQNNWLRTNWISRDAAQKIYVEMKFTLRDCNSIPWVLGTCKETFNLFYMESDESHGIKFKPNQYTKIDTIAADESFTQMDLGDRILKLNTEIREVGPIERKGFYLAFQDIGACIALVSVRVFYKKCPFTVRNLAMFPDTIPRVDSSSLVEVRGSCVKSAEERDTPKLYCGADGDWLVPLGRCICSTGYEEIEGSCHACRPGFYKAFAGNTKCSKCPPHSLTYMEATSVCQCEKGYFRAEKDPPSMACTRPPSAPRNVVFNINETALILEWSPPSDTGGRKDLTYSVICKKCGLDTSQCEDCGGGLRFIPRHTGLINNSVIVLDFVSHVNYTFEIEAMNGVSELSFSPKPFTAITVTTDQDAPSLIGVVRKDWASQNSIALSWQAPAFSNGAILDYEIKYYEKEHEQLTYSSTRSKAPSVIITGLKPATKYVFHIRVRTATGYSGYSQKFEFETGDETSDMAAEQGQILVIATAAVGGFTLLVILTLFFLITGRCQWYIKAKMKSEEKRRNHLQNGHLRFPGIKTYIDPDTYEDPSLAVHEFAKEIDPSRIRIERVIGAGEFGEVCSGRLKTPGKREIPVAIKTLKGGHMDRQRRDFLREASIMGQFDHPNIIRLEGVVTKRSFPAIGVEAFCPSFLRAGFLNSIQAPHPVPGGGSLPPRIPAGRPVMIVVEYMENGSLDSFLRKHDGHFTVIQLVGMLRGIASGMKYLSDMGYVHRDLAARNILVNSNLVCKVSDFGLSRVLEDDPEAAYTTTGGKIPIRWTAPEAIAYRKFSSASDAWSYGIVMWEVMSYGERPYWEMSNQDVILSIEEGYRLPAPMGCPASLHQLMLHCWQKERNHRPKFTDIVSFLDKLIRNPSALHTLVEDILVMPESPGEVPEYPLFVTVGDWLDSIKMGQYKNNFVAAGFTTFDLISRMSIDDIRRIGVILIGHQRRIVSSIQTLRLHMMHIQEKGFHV

CC(C)(C)c1nc(-c2cccc(NS(=O)(=O)c3c(F)cccc3F)c2F)c(-c2ccnc(N)n2)s1  remaining activity (enzyme activity, inhibitor, radiometric; 1 µM): 72%
CC/C(=N\NC(=O)NCc1cccc(O)c1)c1ccc(O)c(C)c1O  inhibition (enzyme activity, inhibitor; 0.1 µM): 1.5%
N#Cc1ccc(Nc2ccc3[nH]c(=O)[nH]c3c2)c(Cl)c1  remaining binding (cell-free assay, competition with immobilised ligand; 1 µM): 82%
O=C(Nc1cnn(-c2csc(C(=O)NC3COC3)c2)c1)Nc1ccccc1Cl  remaining activity (enzyme activity, inhibitor; 5 µM): 99.5%
CC(C)(O)[C@H]1CC[C@H](Nc2ccc3ncc(-c4cccc(C(F)(F)F)c4)n3n2)CC1  remaining activity (enzyme activity, inhibitor; 1 µM): 91.1%
CC(=O)Nc1c(C(C)=O)c(=O)n(C)c2nc(-c3ccc(Cl)cc3Cl)c(-c3ccc(Cl)cc3)cc12  remaining binding (cell-free assay, competition with immobilised ligand; 1 µM): 100%
Oc1cccc(-c2nc(N3CCOCC3)c3oc4ncccc4c3n2)c1  remaining signal (cell-free assay; 0.5 µM): 79%
Nc1ncnc2occ(-c3ccc(NC(=O)Nc4cc(C(F)(F)F)ccc4F)cc3)c12  remaining signal (cell-free assay; 20 µM): 0%
CC(C)(C)c1nc2c(s1)c1nc(N)ncc1c1ccc(NS(=O)(=O)c3c(F)cccc3F)c(F)c12  remaining activity (enzyme activity, inhibitor, radiometric; 1 µM): 99%
CNC(=O)c1cc(Oc2ccc(NC(=O)Nc3ccc(Cl)c(C(F)(F)F)c3)cc2)ccn1  remaining signal (cell-free assay; 0.5 µM): 42%
CS(=O)(=O)N1CCCC(NC(=O)[C@H](CCC2CCCCC2)NC(=O)c2ccc(CNC(=O)c3cnc4ccccn34)cc2)C1 (stereo partly shown)  remaining binding (cell-free assay, competition with immobilised ligand; 0.1 µM): 100%
Cc1sc(C(=O)NC2COC2)cc1-n1cc(NC(=O)Nc2c(F)cccc2Cl)cn1  remaining activity (enzyme activity, inhibitor; 10 µM): 80.2%
Cc1ccc(C(=O)Nc2ccc(CN3CCN(C)CC3)c(C(F)(F)F)c2)cc1C#Cc1cnc2cccnn12  remaining signal (cell-free assay; 23.5 nM): 45%
